Laboratory results: ChEMBL document CHEMBL2169805, “The discovery of CCR3/H1 dual antagonists with reduced hERG risk” (Bioorg Med Chem Lett, 2012)
In brackets after ≈: the same amount, converted by molar mass.

Assays:
[1] = Volume of distribution at steady state in Sprague-Dawley rat at 1 mg/kg, iv; type: ADME, organism-based; set-up: dose 1 mg/kg, route intravenous; settings: in vivo, read-out: Vdss
Summary of the method: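 Male Sprague-Dawley rats given a single iv dose, nominal 1 mg/kg, […] in DMA:PEG400:H2O (2:2:1).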

[2] = Oral bioavailability in dog at 1 mg/kg administered using 0.1%tween-1%CMC as vehicle; type: ADME, organism-based, Canis lupus familiaris; settings: in vivo
[3] = Half life in Sprague-Dawley rat at 1 mg/kg, iv; type: ADME, organism-based; set-up: dose 1 mg/kg, route intravenous; settings: in vivo
[4] = Oral bioavailability in Sprague-Dawley rat at 1 mg/kg administered using cyclodextrin-meglumine as vehicle; type: ADME, organism-based; settings: in vivo
[5] = Clearance in Sprague-Dawley rat at 1 mg/kg, iv; type: ADME, organism-based; set-up: dose 1 mg/kg, route intravenous; settings: in vivo
[6] = Oral bioavailability in Sprague-Dawley rat at 1 mg/kg administered using 0.1%tween-1%CMC as vehicle; type: ADME, organism-based; settings: in vivo
[7] = Solubility of the compound at pH 7.4; type: physicochemical; settings: buffer
Histamine H1 receptor = Histamine H1 receptor (Homo sapiens, UniProt P35367); test: Displacement of [3H]pyrilamine from human H1 receptor expressed in CHOK1 cells; type: cell-based, CHO-K1
Sequence of Histamine H1 receptor (P35367 whole entry): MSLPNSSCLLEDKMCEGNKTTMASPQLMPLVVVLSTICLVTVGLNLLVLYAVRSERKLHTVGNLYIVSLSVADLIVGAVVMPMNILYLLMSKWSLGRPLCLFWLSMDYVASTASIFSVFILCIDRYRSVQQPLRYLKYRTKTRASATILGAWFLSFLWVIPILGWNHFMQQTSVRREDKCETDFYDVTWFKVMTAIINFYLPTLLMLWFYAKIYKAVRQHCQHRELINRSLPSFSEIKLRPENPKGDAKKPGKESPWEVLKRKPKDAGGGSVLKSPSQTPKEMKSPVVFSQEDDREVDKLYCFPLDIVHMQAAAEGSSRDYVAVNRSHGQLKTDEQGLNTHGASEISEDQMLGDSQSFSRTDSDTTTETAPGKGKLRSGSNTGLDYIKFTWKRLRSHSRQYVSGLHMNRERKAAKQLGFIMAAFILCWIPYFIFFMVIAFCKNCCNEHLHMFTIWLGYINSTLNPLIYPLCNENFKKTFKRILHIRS

[8] = target: T1, Voltage-gated inwardly rectifying potassium channel KCNH2 (Homo sapiens, UniProt Q12809); test: Inhibition of human ERG expressed in CHO cells by IonworksHT assay; type: cell-based
T1 sequence (Q12809 whole entry): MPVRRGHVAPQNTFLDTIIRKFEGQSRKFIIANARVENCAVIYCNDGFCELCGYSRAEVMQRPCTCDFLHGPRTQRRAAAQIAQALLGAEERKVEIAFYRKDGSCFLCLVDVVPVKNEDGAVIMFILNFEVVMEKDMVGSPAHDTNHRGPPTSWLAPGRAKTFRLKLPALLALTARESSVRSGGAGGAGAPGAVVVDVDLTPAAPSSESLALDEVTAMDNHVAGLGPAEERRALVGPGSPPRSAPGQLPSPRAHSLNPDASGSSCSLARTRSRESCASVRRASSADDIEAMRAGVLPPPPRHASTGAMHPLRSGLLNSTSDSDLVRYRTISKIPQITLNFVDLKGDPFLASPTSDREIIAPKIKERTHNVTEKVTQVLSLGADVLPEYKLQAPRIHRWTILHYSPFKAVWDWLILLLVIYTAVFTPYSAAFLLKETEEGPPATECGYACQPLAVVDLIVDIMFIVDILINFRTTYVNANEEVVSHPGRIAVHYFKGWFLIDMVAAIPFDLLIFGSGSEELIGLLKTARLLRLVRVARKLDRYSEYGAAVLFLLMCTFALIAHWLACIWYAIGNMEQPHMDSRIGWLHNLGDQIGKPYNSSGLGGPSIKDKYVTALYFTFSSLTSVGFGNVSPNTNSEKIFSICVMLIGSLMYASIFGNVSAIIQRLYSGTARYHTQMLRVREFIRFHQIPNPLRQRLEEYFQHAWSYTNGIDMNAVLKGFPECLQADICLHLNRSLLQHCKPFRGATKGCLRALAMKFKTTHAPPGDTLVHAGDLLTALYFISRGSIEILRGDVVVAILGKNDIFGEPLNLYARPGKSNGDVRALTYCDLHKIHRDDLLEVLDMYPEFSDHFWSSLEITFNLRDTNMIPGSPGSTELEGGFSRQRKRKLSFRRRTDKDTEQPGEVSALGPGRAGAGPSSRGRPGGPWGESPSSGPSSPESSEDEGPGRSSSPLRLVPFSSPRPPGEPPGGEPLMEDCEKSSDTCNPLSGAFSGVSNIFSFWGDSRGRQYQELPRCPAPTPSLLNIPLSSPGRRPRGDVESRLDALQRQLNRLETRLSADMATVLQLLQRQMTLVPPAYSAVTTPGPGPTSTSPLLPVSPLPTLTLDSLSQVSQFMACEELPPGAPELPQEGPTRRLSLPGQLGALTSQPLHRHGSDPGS

[9] = target: T2, C-C chemokine receptor type 3 (Homo sapiens, UniProt P51677); test: Binding affinity to human CCR3 receptor expressed in CHOK1 cells by radioligand displacement assay; type: cell-based, CHO-K1
T2 sequence (P51677 whole entry): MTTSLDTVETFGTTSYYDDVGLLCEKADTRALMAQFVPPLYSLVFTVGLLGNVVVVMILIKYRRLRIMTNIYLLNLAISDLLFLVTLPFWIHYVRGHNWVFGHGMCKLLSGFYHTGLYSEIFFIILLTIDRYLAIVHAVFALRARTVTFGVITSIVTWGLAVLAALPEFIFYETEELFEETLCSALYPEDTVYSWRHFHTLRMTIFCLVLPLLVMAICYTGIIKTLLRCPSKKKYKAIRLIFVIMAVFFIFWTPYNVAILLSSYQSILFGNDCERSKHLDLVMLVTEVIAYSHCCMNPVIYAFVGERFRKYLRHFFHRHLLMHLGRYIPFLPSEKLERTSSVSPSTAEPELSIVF

[10] = target: T1, Voltage-gated inwardly rectifying potassium channel KCNH2
[11] = Oral bioavailability in rat; type: ADME, organism-based; settings: in vivo
hERG (KCNH2) = hERG (KCNH2) (Homo sapiens, UniProt Q12809); test: Inhibition of human ERG expressed in HEK293 cells at 10 uM by electrophysiological ion flux assay; type: cell-based; settings: HEK293 cells expressing human ERG
Sequence of hERG (KCNH2) (Q12809 whole entry): as the sequence (Q12809 whole entry) above

Row | Compound | Ki (Histamine H1 receptor) [µM] | Ki [9] [µM] | also measured
1 | Cc1ccc(S(=O)(=O)NC(=O)N2CCC(N3CCC(Oc4ccc(Cl)c(Cl)c4)CC3)CC2)cc1 | – | – | Vd [1]: 2.7 L/kg; bioavailability [2]: 19%; half-life [3]: 2.7 h; bioavailability [4]: 44%; clearance [5]: 20 mL/min/kg; bioavailability [6]: 18%
2 | Cc1ccc(S(=O)(=O)[N-]C(=O)N2CCC(N3CCC(Oc4ccc(Cl)c(Cl)c4)CC3)CC2)cc1.[Na+] | – | – | solubility [7]: 0.26 µM; bioavailability [2]: 97%; bioavailability [6]: 15%
3 | Cc1ccc(S(=O)(=O)N(C)C(=O)N2CCC(N3CCC(Oc4ccc(Cl)c(Cl)c4)CC3)CC2)cc1 | 0.00251 | 0.1 | IC50 [8]: 0.316 µM
4 | Cc1c(Cl)ccc(OC2CCN(C3CCN(C(=O)NS(=O)(=O)c4ccc(N(C)C)cc4)CC3)CC2)c1Cl | – | 0.00316 | Vd [1]: 2.3 L/kg; IC50 [8]: > 20 µM; bioavailability [6]: 82%
5 | O=C(NS(=O)(=O)N1CCC(N2CCC(Oc3ccc(Cl)c(Cl)c3)CC2)CC1)c1ccccc1 | 0.1 | 0.0794 | Vd [1]: 0.5 L/kg; bioavailability [6]: 100%
6 | Cc1c(Cl)ccc(OC2CCN(C3CCN(S(=O)(=O)NC(=O)c4ccccc4)CC3)CC2)c1Cl | 0.0251 | 0.0126 | Vd [1]: 0.9 L/kg; half-life [3]: 1.6 h; clearance [5]: 17 mL/min/kg; bioavailability [6]: 18%; IC50 [10]: 3.98 µM
7 | COc1ccc(C(=O)NCCN2CCN(Cc3ccc(Cl)c(Cl)c3)CC2)cc1Cl | – | 5.01 | –
8 | COc1cccc(C(=O)NCCN2CCC(Oc3ccc(Cl)c(Cl)c3)CC2)c1 | – | 0.1 | half-life [3]: 1.8 h
9 | CS(=O)(=O)c1cccc(C(=O)N2CCC(N3CCC(Oc4ccc(Cl)c(Cl)c4)CC3)CC2)c1 | 0.00794 | 0.0501 | solubility [7]: 0.017 µM (≈ 8.7 ng/mL); half-life [3]: 6.9 h; bioavailability [11]: 50%
10 | O=C(c1c[nH]c(=O)c2ccccc12)N1CCC(N2CCC(Oc3ccc(Cl)c(Cl)c3)CC2)CC1 | 0.0251 | 0.01 | half-life [3]: 4.2 h; bioavailability [11]: 50%
11 | Cc1c(Cl)ccc(OC2CCN(C3CCN(C(=O)c4cccc(S(C)(=O)=O)c4)CC3)CC2)c1Cl | 0.0251 | 0.00501 | –
12 | O=C(O)COc1cccc(C(=O)N2CCC(N3CCC(Oc4ccc(Cl)c(Cl)c4)CC3)CC2)c1 | 0.1 | 0.251 | inhibition at 10 µM (hERG (KCNH2)): 15%
13 | O=C(O)c1ccccc1C(=O)N1CCC(N2CCC(Oc3ccc(Cl)c(Cl)c3)CC2)CC1 | 0.0251 | 0.251 | –
14 | O=C(O)c1cccc(C(=O)N2CCC(N3CCC(Oc4ccc(Cl)c(Cl)c4)CC3)CC2)c1 | 0.126 | 0.2 | IC50 [10]: > 10 µM
15 | O=C(c1ccc(-c2nc(=O)o[nH]2)cc1)N1CCC(N2CCC(Oc3ccc(Cl)c(Cl)c3)CC2)CC1 | 0.0158 | 0.316 | –
16 | O=C(c1ccc(-c2nn[nH]n2)cc1)N1CCC(N2CCC(Oc3ccc(Cl)c(Cl)c3)CC2)CC1 | 0.0316 | 0.2 | –
17 | O=C(O)CCCS(=O)(=O)c1cccc(C(=O)N2CCC(N3CCC(Oc4ccc(Cl)c(Cl)c4)CC3)CC2)c1 | 0.0794 | 0.0794 | –
18 | O=C(O)CCNc1ccccc1C(=O)N1CCC(N2CCC(Oc3ccc(Cl)c(Cl)c3)CC2)CC1 | 0.0158 | 0.501 | –
19 | O=C(O)CCCCn1nnc(-c2ccc(C(=O)N3CCC(N4CCC(Oc5ccc(Cl)c(Cl)c5)CC4)CC3)cc2)n1 | 0.0398 | 0.398 | –
20 | Cc1ccc(C(=O)N2CCC(N3CC[C@H](Oc4ccc(Cl)c(C)c4Cl)C[C@@H]3C(=O)O)CC2)cc1 | > 6.31 | 0.631 | –
21 | Cc1ccc(C(=O)N2CCC(N3CC[C@@H](Oc4ccc(Cl)c(C)c4Cl)C[C@H]3C(=O)O)CC2)cc1 | > 5.01 | 2.51 | –

Row | Compound | Ki (Histamine H1 receptor) [µM] | Ki [9] [µM] | also measured
22 | CS(=O)(=O)c1cccc(C(=O)N2CC[C@@H](N3CCC(Oc4ccc(Cl)c(Cl)c4)CC3)[C@H](C(=O)O)C2)c1 | 0.2 | 0.398 | –
23 | O=C(NS(=O)(=O)c1ccccc1)N1CCC(N2CCC(Oc3ccc(Cl)c(Cl)c3)CC2)CC1 | 0.0316 | 0.0158 | IC50 [10]: 10 µM
24 | O=C(NS(=O)(=O)c1ccc(F)cc1)N1CCC(N2CCC(Oc3ccc(Cl)c(Cl)c3)CC2)CC1 | 0.0501 | 0.0316 | –
25 | O=C(NS(=O)(=O)c1ccc(Cl)cc1)N1CCC(N2CCC(Oc3ccc(Cl)c(Cl)c3)CC2)CC1 | 0.02 | 0.00794 | –
26 | COc1ccc(S(=O)(=O)NC(=O)N2CCC(N3CCC(Oc4ccc(Cl)c(Cl)c4)CC3)CC2)cc1 | 0.02 | 0.0398 | bioavailability [6]: 4%
27 | CN(C)c1ccc(S(=O)(=O)NC(=O)N2CCC(N3CCC(Oc4ccc(Cl)c(Cl)c4)CC3)CC2)cc1 | 0.02 | 0.0501 | –
28 | Cc1ccccc1S(=O)(=O)NC(=O)N1CCC(N2CCC(Oc3ccc(Cl)c(Cl)c3)CC2)CC1 | 0.0501 | 0.02 | Vd [1]: 2.7 L/kg; bioavailability [6]: 8%; IC50 [10]: > 10 µM
29 | O=C(NS(=O)(=O)c1ccccc1Cl)N1CCC(N2CCC(Oc3ccc(Cl)c(Cl)c3)CC2)CC1 | 0.0501 | 0.00501 | –
30 | COc1ccccc1S(=O)(=O)NC(=O)N1CCC(N2CCC(Oc3ccc(Cl)c(Cl)c3)CC2)CC1 | 0.02 | 0.0251 | –
31 | CN(C)c1ccccc1S(=O)(=O)NC(=O)N1CCC(N2CCC(Oc3ccc(Cl)c(Cl)c3)CC2)CC1 | 0.0251 | 0.0316 | –
32 | Cc1cccc(S(=O)(=O)NC(=O)N2CCC(N3CCC(Oc4ccc(Cl)c(Cl)c4)CC3)CC2)c1 | 0.0316 | 0.126 | –
33 | O=C(NS(=O)(=O)c1cccc(Cl)c1)N1CCC(N2CCC(Oc3ccc(Cl)c(Cl)c3)CC2)CC1 | 0.00794 | 0.00631 | –
34 | N#Cc1cccc(S(=O)(=O)NC(=O)N2CCC(N3CCC(Oc4ccc(Cl)c(Cl)c4)CC3)CC2)c1 | 0.02 | 0.1 | –
35 | O=C(NS(=O)(=O)c1cccc(C(F)(F)F)c1)N1CCC(N2CCC(Oc3ccc(Cl)c(Cl)c3)CC2)CC1 | 0.0398 | 0.0316 | –
36 | Cc1ccc(S(=O)(=O)NC(=O)N2CCC(N3CCC(Oc4ccc(Cl)cc4Cl)CC3)CC2)cc1 | 0.0158 | 0.0251 | –
37 | Cc1ccc(S(=O)(=O)NC(=O)N2CCC(N3CCC(Oc4ccc(Cl)c(C)c4Cl)CC3)CC2)cc1 | 0.02 | 0.000631 | –
38 | Cc1ccc(S(=O)(=O)NC(=O)N2CCC(N3CCC(Oc4ccc(Cl)cc4C)CC3)CC2)cc1 | 0.0251 | 0.00794 | Vd [1]: 1.4 L/kg; half-life [3]: 0.9 h; clearance [5]: 27 mL/min/kg; bioavailability [6]: 6%; IC50 [10]: > 10 µM
39 | Cc1ccc(S(=O)(=O)NC(=O)N2CCC(N3CCC(Oc4ccc(Cl)cc4)CC3)CC2)cc1 | 0.126 | 0.126 | –
40 | Cc1ccc(S(=O)(=O)NC(=O)N2CCC(N3CCC(Oc4ccc(F)c(F)c4)CC3)CC2)cc1 | 1 | 0.631 | –
41 | O=C(NS(=O)(=O)Cc1ccccc1)N1CCC(N2CCC(Oc3ccc(Cl)c(Cl)c3)CC2)CC1 | 0.0501 | 0.158 | –
